Source: the array DNA melting data of Ke et al. (doi:10.1101/2024.01.08.574731)

Assays:
[1] = melting temperature; fluorescence melt of hairpins on a sequencing array, two-state fit, raised by 9.35 °C to match UV melts; conditions: sodium 0.088 M
In short: (§1)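 Melting temperature and folding enthalpy were derived from bootstrapped two-state fits. The fitted temperatures were raised by 9.35 °C to agree with UV melts, and four replicates were combined by inverse variance. The underlying data were Cy3 fluorescence images of library hairpins, with annealed Cy3 and quencher oligos, on a sequenced MiSeq flow cell in 50 mM Na-HEPES pH 8.0, 25 mM NaCl, taken in 2.5 °C steps up to 60 °C, normalised to pre-quench Cy3 and to control constructs.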

[2] = folding enthalpy; higher = less favourable; fluorescence melt of hairpins on a sequencing array, two-state fit; conditions: sodium 0.088 M
In short: as §1

## GAAGGAGGAAACTCCCTC ((.((((....)))).))
[1]
  Tm: 28.4 °C
[2]
  folding enthalpy: -12.1 kcal/mol

## GAAGGCACGAAAGTGTTC (((..(((....))))))
[1]
  Tm: 24.6 °C
[2]
  folding enthalpy: -9.46 kcal/mol

## GAAGGCCGAAAGGCTTTC (((.(((....))).)))
[1]
  Tm: 54.2 °C
[2]
  folding enthalpy: -20.6 kcal/mol

## GAAGGCGAAAGCCGATTC ((((((....)))..)))
[1]
  Tm: 57.8 °C
[2]
  folding enthalpy: -14.7 kcal/mol

## GAAGGCGAAAGCCGTTTC ((((((....)))..)))
[1]
  Tm: 39 °C
[2]
  folding enthalpy: -10.9 kcal/mol

## GAAGGCGAAAGCCTCTTC ((((((....)))..)))
[1]
  Tm: 54.5 °C
[2]
  folding enthalpy: -21.5 kcal/mol

## GAAGGGAAACCTTC (((((....)))))
[1]
  Tm: 42.5 °C
[2]
  folding enthalpy: -20.9 kcal/mol

## GAAGGTGGAAACACCCTC ((.((((....)))).))
[1]
  Tm: 33.8 °C
[2]
  folding enthalpy: -12.1 kcal/mol

## GAAGTACCGAAAGGTTTC (((..(((....))))))
[1]
  Tm: 27.2 °C
[2]
  folding enthalpy: -9.64 kcal/mol

## GAAGTACGAAAGTAATTC (((.(((....))).)))
[1]
  Tm: 42.9 °C
[2]
  folding enthalpy: -25.9 kcal/mol

## GAAGTCCGAAAGGATTTC (((.(((....))).)))
[1]
  Tm: 50.2 °C
[2]
  folding enthalpy: -31.6 kcal/mol

## GAAGTGCCGAAAGGCTTC (((..(((....))))))
[1]
  Tm: 35.5 °C
[2]
  folding enthalpy: -7.5 kcal/mol

## GAAGTGCGAAAGCATTC (((.(((....))))))
[1]
  Tm: 36.2 °C
[2]
  folding enthalpy: -13.5 kcal/mol

## GAAGTGGGAAACCACTCC (.(((((....))))).)
[1]
  Tm: 38.4 °C
[2]
  folding enthalpy: -14 kcal/mol

## GAAGTGGGAAACCATTTC (((.(((....))).)))
[1]
  Tm: 36.6 °C
[2]
  folding enthalpy: -30.7 kcal/mol

## GAAGTGGGAAACCGCTTC ((((.((....)).))))
[1]
  Tm: 51.6 °C
[2]
  folding enthalpy: -31.4 kcal/mol

## GAATACGAAAGTAGTTC ((((((....))).)))
[1]
  Tm: 26.8 °C
[2]
  folding enthalpy: -10.9 kcal/mol

## GAATACGAAAGTATATTC ((((((....)))..)))
[1]
  Tm: 26.8 °C
[2]
  folding enthalpy: -15.9 kcal/mol

## GAATACGAAAGTATCTTC ((((((....)))..)))
[1]
  Tm: 46.2 °C
[2]
  folding enthalpy: -28.1 kcal/mol

## GAATACGAAAGTATTTTC ((((((....)))..)))
[1]
  Tm: 36.9 °C
[2]
  folding enthalpy: -19.9 kcal/mol

## GAATACGGAAACGCATTC ((((.((....)).))))
[1]
  Tm: 36.8 °C
[2]
  folding enthalpy: -29.8 kcal/mol

## GAATACGGAAACGTATCC (.(((((....))))).)
[1]
  Tm: 35.1 °C
[2]
  folding enthalpy: -15.8 kcal/mol

## GAATAGGCGAAAGCCTTC (((..(((....))))))
[1]
  Tm: 29.1 °C
[2]
  folding enthalpy: -8.6 kcal/mol

## GAATAGGGAAACCTATTC (((((((....)))))))
[1]
  Tm: 50 °C
[2]
  folding enthalpy: -42.1 kcal/mol

## GAATATGCGAAAGCATTC (((..(((....))))))
[1]
  Tm: 25 °C
[2]
  folding enthalpy: -9.12 kcal/mol

## GAATATGGAAACATATCC (.(((((....))))).)
[1]
  Tm: 24.6 °C
[2]
  folding enthalpy: -13.6 kcal/mol

## GAATCACGAAAGTGTTC (((.(((....))))))
[1]
  Tm: 39.3 °C
[2]
  folding enthalpy: -15.5 kcal/mol

## GAATCAGGAAACCGATTC (((((.(....).)))))
[1]
  Tm: 37.8 °C
[2]
  folding enthalpy: -26.3 kcal/mol

## GAATCCCGAAAGGGGTTC (((.(((....))).)))
[1]
  Tm: 58.1 °C
[2]
  folding enthalpy: -33.9 kcal/mol

## GAATCCGAAAGGAAATTC ((((((....)))..)))
[1]
  Tm: 29.1 °C
[2]
  folding enthalpy: -15.5 kcal/mol

## GAATCCGAAAGGAACTTC ((((((....)))..)))
[1]
  Tm: 33.1 °C
[2]
  folding enthalpy: -13.1 kcal/mol

## GAATCCGAAAGGAGCTTC ((((((....)))..)))
[1]
  Tm: 41.6 °C
[2]
  folding enthalpy: -23.6 kcal/mol

## GAATCCGGAAACGGATTC (((((((....)))))))
[1]
  Tm: 63.6 °C
[2]
  folding enthalpy: -45.2 kcal/mol

## GAATCTGGAAACAGATCC (.(((((....))))).)
[1]
  Tm: 33.1 °C
[2]
  folding enthalpy: -17.1 kcal/mol

## GAATCTGGAAACAGGTTC (((.(((....))).)))
[1]
  Tm: 44 °C
[2]
  folding enthalpy: -31.5 kcal/mol

## GAATGAGGAAACTCATCC (.(((((....))))).)
[1]
  Tm: 29.9 °C
[2]
  folding enthalpy: -17.4 kcal/mol

## GAATGCGAAAGCAATTTC ((((((....)))..)))
[1]
  Tm: 30.6 °C
[2]
  folding enthalpy: -9.54 kcal/mol

## GAATGCGAAAGCAGCTTC ((((((....)))..)))
[1]
  Tm: 39.7 °C
[2]
  folding enthalpy: -23 kcal/mol

## GAATGCGAAAGCATATTC ((((((....)))..)))
[1]
  Tm: 33 °C
[2]
  folding enthalpy: -11.6 kcal/mol

## GAATGCGAAAGCATGTTC ((((((....)))..)))
[1]
  Tm: 42.6 °C
[2]
  folding enthalpy: -11.2 kcal/mol

## GAATGCGAAAGCATTC ((((((....))))))
[1]
  Tm: 68.4 °C
[2]
  folding enthalpy: -27.6 kcal/mol

## GAATGCGAAAGCATTTC ((((((....))).)))
[1]
  Tm: 50.2 °C
[2]
  folding enthalpy: -12.5 kcal/mol

## GAATGCGGAAACGTGTTC (((..((....))..)))
[1]
  Tm: 40.3 °C
[2]
  folding enthalpy: -31.8 kcal/mol

## GAATGGGCGAAAGCCTTC (((..(((....))))))
[1]
  Tm: 32 °C
[2]
  folding enthalpy: -6.79 kcal/mol

## GAATGGGGAAACCCATTC (((((((....)))))))
[1]
  Tm: 57.6 °C
[2]
  folding enthalpy: -33.7 kcal/mol
